# Results reported in ChEMBL document CHEMBL1140999, “Succinyl hydroxamates as potent and selective non-peptidic inhibitors of procollagen C-proteinase: design, synthesis, and evaluation as topically applied, dermal anti-scarring agents” (Bioorg Med Chem Lett, 2008).
# How the values were obtained:
# [1] = target: T1, Bone morphogenetic protein 1 (Homo sapiens, UniProt P13497); test: Inhibition of human procollagen C-proteinase expressed in CHO cells by fluorescence assay; format: cell-based
# T1 sequence (P13497 whole entry): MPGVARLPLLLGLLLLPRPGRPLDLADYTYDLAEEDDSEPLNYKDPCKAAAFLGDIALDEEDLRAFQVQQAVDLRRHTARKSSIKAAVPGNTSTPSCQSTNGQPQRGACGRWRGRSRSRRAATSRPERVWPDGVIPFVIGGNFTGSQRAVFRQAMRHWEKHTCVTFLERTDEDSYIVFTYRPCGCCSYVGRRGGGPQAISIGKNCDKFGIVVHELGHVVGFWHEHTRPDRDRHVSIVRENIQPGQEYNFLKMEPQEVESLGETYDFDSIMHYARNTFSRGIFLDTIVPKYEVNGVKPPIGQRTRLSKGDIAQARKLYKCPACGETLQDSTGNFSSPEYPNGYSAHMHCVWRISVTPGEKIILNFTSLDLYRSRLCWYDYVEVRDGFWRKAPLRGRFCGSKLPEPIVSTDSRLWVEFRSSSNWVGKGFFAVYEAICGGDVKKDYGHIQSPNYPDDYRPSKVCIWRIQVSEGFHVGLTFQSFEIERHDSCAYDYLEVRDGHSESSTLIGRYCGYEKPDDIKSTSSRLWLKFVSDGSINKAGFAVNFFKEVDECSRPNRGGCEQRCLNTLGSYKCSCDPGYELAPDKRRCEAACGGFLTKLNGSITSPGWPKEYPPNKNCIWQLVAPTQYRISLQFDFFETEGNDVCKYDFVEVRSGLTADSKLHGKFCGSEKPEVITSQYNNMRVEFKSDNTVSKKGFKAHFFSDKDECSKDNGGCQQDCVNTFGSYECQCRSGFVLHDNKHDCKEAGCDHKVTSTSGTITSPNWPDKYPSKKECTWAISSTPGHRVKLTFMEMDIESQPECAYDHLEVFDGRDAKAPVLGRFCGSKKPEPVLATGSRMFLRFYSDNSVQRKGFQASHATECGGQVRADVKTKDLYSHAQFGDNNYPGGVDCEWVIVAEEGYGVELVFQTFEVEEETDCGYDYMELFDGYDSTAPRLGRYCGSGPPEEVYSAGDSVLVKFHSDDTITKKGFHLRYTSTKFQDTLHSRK
# [2] = Lipophilicity, log D at pH 7.4; format: physicochemical; conditions: buffer
# [3] = Aqueous solubility in phosphate-buffered saline at pH 7.4 by HPLC; format: physicochemical
# [4] = target: T1, Bone morphogenetic protein 1; test: Inhibition of human procollagen C-proteinase assessed as [3H]procollagen turnover by scintillation counting
# Stromelysin-1 = Stromelysin-1 (Homo sapiens, UniProt P08254); test: Inhibition of human MMP3 by fluorescence assay
# Chain of Stromelysin-1 (P08254 whole entry): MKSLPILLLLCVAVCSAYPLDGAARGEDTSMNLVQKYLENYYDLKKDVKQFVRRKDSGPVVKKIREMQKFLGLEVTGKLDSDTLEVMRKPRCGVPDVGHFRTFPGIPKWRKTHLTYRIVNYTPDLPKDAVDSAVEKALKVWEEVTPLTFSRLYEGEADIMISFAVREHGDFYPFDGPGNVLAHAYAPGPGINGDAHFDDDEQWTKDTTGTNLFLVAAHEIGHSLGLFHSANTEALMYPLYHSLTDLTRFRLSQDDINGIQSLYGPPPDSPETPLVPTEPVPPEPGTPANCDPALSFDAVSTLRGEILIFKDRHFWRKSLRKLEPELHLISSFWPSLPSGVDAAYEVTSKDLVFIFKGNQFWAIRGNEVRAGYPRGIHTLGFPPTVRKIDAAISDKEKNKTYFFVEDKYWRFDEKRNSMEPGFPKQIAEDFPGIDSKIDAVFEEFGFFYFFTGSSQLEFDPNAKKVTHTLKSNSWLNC
# Fibroblast [5] = test: Reduction in collagen deposition in human fibroblasts at 10 uM after 8 days by HPLC; format: functional; parameters: scale not given: the % may be the effect or the level left
# Zone of skin [6] = test: Effect on transepidermal penetration in human cadaver skin assessed as TED flux after 24 hrs by LC-MS/MS analysis using [14C]mannitol as receptor fluid; format: functional
# Procedure, shortened: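 Human cadaver stratum corneum was mounted in a Franz diffusion cell and exposed for 24 h to a solution in 50% aqueous propylene glycol (pH 6.8). Compound reaching the receptor chamber was measured and a flux rate was calculated. Reported as mean ± SEM, n = 6–10.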
# [7] = Dissociation constant, pKa of the compound; format: physicochemical
# Fibroblast [8] = test: Reduction in collagen deposition in human fibroblasts after 8 days by HPLC; format: functional, cell-based
# [9] = Saturated solubility in propylene glycol-citrate buffer-ethanol; format: physicochemical
# Zone of skin [10] = test: Effect on transepidermal penetration in human cadaver skin assessed as TED flux after 24 hrs by LC-MS/MS analysis using [14C]mannitol as receptor fluid in presence of propylene glycol-citrate buffer-ethanol; format: functional
# Procedure, shortened: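 Human cadaver stratum corneum was mounted in a Franz diffusion cell and exposed for 24 h to a solution in propylene glycol–citrate buffer–ethanol (20:30:50). Receptor-chamber concentration was used to calculate TED flux.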
# [11] = target: 3',5'-cyclic-AMP phosphodiesterase 4A (Homo sapiens, UniProt P27815); test: Inhibition of PDE4A
# Chain of 3',5'-cyclic-AMP phosphodiesterase 4A (P27815 whole entry): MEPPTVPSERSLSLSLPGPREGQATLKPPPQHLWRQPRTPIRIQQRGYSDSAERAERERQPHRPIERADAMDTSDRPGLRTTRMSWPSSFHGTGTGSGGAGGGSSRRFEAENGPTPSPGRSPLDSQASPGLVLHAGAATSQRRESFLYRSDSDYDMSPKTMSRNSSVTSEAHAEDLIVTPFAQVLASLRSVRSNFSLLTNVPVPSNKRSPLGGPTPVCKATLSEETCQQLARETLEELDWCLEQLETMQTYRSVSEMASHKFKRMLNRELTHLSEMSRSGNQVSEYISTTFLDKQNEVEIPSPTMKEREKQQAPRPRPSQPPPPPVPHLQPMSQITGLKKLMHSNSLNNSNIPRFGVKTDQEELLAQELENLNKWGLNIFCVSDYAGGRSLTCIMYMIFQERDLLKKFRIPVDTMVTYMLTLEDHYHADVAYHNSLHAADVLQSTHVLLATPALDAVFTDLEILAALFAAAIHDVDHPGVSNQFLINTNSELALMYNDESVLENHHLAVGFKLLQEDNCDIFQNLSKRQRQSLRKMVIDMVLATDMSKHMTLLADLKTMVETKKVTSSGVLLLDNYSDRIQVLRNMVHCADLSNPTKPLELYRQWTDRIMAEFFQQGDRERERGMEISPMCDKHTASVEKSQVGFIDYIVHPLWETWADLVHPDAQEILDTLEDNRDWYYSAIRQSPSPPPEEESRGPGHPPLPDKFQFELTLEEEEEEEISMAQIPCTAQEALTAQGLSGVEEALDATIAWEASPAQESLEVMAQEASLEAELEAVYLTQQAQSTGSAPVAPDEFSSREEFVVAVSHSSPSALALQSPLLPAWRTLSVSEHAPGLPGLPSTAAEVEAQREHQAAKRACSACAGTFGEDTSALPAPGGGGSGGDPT
# [12] = target: 3',5'-cyclic-AMP phosphodiesterase 4B (Homo sapiens, UniProt Q07343); test: Inhibition of PDE4B
# Chain of 3',5'-cyclic-AMP phosphodiesterase 4B (Q07343 whole entry): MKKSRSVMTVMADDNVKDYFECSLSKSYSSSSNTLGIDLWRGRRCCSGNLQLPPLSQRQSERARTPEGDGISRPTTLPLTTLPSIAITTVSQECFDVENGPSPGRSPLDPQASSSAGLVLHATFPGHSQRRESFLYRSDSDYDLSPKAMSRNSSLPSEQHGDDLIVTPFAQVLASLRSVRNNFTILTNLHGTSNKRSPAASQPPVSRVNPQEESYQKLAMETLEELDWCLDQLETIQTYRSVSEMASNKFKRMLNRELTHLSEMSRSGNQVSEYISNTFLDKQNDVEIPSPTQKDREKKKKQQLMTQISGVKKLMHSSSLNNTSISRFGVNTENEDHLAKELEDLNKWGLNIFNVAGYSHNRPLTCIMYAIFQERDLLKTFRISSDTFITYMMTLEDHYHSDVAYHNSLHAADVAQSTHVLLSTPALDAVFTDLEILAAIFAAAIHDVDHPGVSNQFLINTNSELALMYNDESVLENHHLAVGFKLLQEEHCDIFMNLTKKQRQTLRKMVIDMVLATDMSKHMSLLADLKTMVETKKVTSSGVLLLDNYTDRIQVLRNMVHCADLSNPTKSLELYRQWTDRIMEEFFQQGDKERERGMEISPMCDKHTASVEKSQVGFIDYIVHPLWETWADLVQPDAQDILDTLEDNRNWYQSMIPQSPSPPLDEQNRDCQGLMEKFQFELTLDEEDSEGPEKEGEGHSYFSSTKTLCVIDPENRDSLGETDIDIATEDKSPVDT
# [13] = target: 3',5'-cyclic-AMP phosphodiesterase 4C (Homo sapiens, UniProt Q08493); test: Inhibition of PDE4C
# Chain of 3',5'-cyclic-AMP phosphodiesterase 4C (Q08493 whole entry): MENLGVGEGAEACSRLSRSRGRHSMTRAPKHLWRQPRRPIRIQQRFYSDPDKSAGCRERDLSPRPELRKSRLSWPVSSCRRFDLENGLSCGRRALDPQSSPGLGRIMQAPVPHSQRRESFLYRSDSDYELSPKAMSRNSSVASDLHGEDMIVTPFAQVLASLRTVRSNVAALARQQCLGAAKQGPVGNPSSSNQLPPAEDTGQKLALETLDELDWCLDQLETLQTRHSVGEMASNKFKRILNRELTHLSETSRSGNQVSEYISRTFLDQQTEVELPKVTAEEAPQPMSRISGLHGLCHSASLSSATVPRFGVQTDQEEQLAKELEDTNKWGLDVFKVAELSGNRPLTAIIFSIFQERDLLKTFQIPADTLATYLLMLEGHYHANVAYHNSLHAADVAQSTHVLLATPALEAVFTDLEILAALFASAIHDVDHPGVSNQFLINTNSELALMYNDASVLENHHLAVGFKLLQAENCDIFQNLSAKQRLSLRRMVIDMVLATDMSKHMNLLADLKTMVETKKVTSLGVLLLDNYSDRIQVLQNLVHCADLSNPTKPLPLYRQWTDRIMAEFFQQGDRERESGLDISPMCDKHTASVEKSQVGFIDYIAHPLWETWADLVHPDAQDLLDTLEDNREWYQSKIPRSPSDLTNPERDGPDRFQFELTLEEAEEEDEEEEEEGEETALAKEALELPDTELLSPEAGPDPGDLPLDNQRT
# [14] = target: 3',5'-cyclic-AMP phosphodiesterase 4D (Homo sapiens, UniProt Q08499); test: Inhibition of PDE4D
# Chain of 3',5'-cyclic-AMP phosphodiesterase 4D (Q08499 whole entry): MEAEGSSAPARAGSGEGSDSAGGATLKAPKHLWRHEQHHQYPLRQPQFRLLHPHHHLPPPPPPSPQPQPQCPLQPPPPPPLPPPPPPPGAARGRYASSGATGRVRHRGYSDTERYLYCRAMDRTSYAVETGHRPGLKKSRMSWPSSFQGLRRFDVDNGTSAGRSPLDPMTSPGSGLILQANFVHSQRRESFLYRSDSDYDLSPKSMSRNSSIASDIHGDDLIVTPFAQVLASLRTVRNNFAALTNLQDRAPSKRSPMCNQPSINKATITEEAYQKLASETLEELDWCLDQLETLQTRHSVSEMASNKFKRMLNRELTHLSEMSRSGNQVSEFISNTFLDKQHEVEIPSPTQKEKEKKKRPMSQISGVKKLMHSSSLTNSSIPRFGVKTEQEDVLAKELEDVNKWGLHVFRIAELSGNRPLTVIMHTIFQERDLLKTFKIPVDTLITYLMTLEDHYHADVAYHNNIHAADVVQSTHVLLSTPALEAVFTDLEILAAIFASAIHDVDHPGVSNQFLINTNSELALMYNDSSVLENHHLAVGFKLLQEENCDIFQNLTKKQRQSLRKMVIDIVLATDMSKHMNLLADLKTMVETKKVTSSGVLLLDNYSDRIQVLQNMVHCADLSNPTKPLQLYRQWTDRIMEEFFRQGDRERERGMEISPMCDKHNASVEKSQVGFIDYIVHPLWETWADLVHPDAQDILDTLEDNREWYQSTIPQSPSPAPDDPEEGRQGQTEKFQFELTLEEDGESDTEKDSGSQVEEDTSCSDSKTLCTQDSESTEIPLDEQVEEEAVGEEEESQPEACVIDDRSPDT
# [15] = Metabolic stability in human liver microsomes assessed as half life; format: ADME, Microsome
# [16] = Metabolic stability in dog liver microsomes assessed as half life; format: ADME, Canis lupus familiaris, Microsome
# [17] = Metabolic stability in rat liver microsomes assessed as half life; format: ADME, Microsome
# [18] = Elimination half life in rat at 2 mg/kg, iv administered as single dose; format: ADME, organism-based; parameters: dose 2 mg/kg, route intravenous; conditions: in vivo, read-out: beta t1/2 (converted)
# Procedure, shortened: (§1)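 Male rats (n = 2) received a single intravenous dose of 2 mg/kg. Plasma sampling gave half-life, clearance and volume of distribution. Concentrations were also followed after dosing against the assay's limit of quantification.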
# [19] = Plasma clearance in rat at 2 mg/kg, iv administered as single dose; format: ADME, organism-based; parameters: dose 2 mg/kg, route intravenous; procedure, shortened: as §1
# [20] = Volume of distribution in rat at 2 mg/kg, iv administered as single dose; format: ADME, organism-based; parameters: dose 2 mg/kg, route intravenous; conditions: in vivo; procedure, shortened: as §1
# [21] = Elimination half life in dog at 0.5 mg/kg, iv administered as single dose; format: ADME, organism-based, Canis lupus familiaris; parameters: dose 0.5 mg/kg, route intravenous; conditions: in vivo, read-out: beta t1/2 (converted)
# Procedure, shortened: (§2)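 Male dogs (n = 2) received a single intravenous dose of 0.5 mg/kg or a single oral dose of 2 mg/kg. Plasma concentrations were used to derive half-life, clearance, volume of distribution, Cmax, Tmax and oral bioavailability.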
# [22] = Plasma clearance in dog at 0.5 mg/kg, iv administered as single dose; format: ADME, organism-based, Canis lupus familiaris; parameters: dose 0.5 mg/kg, route intravenous; procedure, shortened: as §2
# [23] = Volume of distribution in dog at 0.5 mg/kg, iv administered as single dose; format: ADME, organism-based, Canis lupus familiaris; parameters: dose 0.5 mg/kg, route intravenous; conditions: in vivo; procedure, shortened: as §2
# [24] = Cmax in dog at 2 mg/kg, po administered as single dose; format: ADME, organism-based, Canis lupus familiaris; parameters: dose 2 mg/kg, route oral; conditions: in vivo; procedure, shortened: as §2
# [25] = Tmax in dog at 2 mg/kg, po administered as single dose; format: ADME, organism-based, Canis lupus familiaris; parameters: dose 2 mg/kg, route oral; conditions: in vivo; procedure, shortened: as §2
# [26] = Oral bioavailability in dog at 2 mg/kg administered as single dose; format: ADME, organism-based, Canis lupus familiaris; conditions: in vivo; procedure, shortened: as §2
# [27] = Plasma concentration in rat at 2 mg/kg, iv administered as single dose after 2 hrs; format: ADME, organism-based; parameters: dose 2 mg/kg, route intravenous; procedure, shortened: as §1
# [28] = Drug level in pig skin assessed as steady state concentration at 0.9 mg/ml in 50% aqueous propylene glycol administered tropically after 24 hrs; format: ADME, tissue-based, Sus scrofa, Zone of skin; conditions: topical or ocular, read-out: Drug uptake
# Procedure, shortened: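 Applied topically to intact pig skin as a 0.9 mg/ml solution in 50% aqueous propylene glycol. Tissue level was measured in the upper dermis as the steady-state concentration at 24 h.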
structure (smiles),measurement,setting,value
O=C(C[C@@H](CCCC1CCCCC1)c1nc(C(=O)NCc2ccccc2)no1)NO,IC50,[1],57 nM
CN1CCN(C(=O)c2noc([C@H](CCCC3CCCCC3)CC(=O)NO)n2)CC1,IC50,[1],54 nM
CN(Cc1ccccn1)C(=O)c1noc([C@H](CCCC2CCCCC2)CC(=O)NO)n1,IC50,[1],40 nM
O=C(O)CNC(=O)c1noc([C@H](CCCC2CCCCC2)CC(=O)NO)n1,IC50,[1],21 nM
O=C(C[C@@H](CCCC1CCCCC1)c1nc(C(=O)NCc2ccccn2)no1)NO,IC50,[1],37 nM
NC(=O)c1noc([C@@H](CCCC2CCCCC2)CC(=O)NO)n1,IC50,[1],> 2000 nM
Cc1oc([C@H](CCCC2CCCCC2)CC(=O)NO)nc1C(=O)N(C)C,IC50,[1],17 nM
CNC(=O)c1noc([C@H](CCCC2CCCCC2)CC(=O)NO)n1,IC50,[1],28 nM
Cc1oc([C@H](CCCC2CCCCC2)CC(=O)NO)nc1C(N)=O,IC50,[1],17 nM
CN(C)C(=O)c1noc([C@H](CCCC2CCCCC2)CC(=O)NO)n1,IC50,[1],10 nM
same,logD,[2],3.6
same,solubility,[3],900 µg/mL
same,IC50,[4],9.3 nM
same,IC50,Stromelysin-1,28000 nM
same,Activity,Fibroblast [5],67%
same,TED,Zone of skin [6],2.6 microg/cm2/h
O=C(C[C@@H](CCCC1CCCCC1)c1nc(C(=O)N2CCCC2)no1)NO,IC50,[1],43 nM
O=C(C[C@@H](CCCC1CCCCC1)c1nc(C(=O)N2CCCCC2)no1)NO,IC50,[1],26 nM
O=C(C[C@@H](CCCC1CCCCC1)c1nc(C(=O)N2CCOCC2)no1)NO,IC50,[1],25 nM
NC(=O)c1noc([C@H](CCCC2CCCCC2)CC(=O)NO)n1,logD,[2],2.6
same,pKa,[7],9
same,solubility,[3],35 µg/mL
same,IC50,[4],26 nM
same,Activity,Fibroblast [5],76%
same,Activity,Fibroblast [8],Dose-dependent effect
same,IC50,Fibroblast [8]; 192 h,2100 nM
same,TED,Zone of skin [6],0.3 microg/cm2/h
same,solubility thermodynamic,[9],13800 µg/mL
same,TED,Zone of skin [10],1.59 microg/cm2/h
same,IC50,[11],1800 nM
same,IC50,[12],1500 nM
same,IC50,[13],2400 nM
same,IC50,[14],900 nM
same,half-life,[15],19 min
same,half-life,[16],9 min
same,half-life,[17],< 2 min
same,half-life,[18],48 min
same,clearance,[19],157 mL/min/kg
same,Vd,[20],12 L/kg
same,half-life,[21],90 min
same,clearance,[22],35 mL/min/kg
same,Vd,[23],4.6 L/kg
same,Cmax,[24],110 ng/mL
same,Tmax,[25],30 min
same,bioavailability,[26],13%
same,concentration at 2 h,[27],< 100 ng/mL
same,concentration at 24 h,[28],10 µM
CN(C)C(=O)c1coc([C@H](CCCC2CCCCC2)CC(=O)NO)n1,IC50,[1],45 nM
CCCNC(=O)c1noc([C@H](CCCC2CCCCC2)CC(=O)NO)n1,IC50,[1],32 nM
CC(C)NC(=O)c1noc([C@H](CCCC2CCCCC2)CC(=O)NO)n1,IC50,[1],21 nM
CN(Cc1ccccc1)C(=O)c1noc([C@H](CCCC2CCCCC2)CC(=O)NO)n1,IC50,[1],65 nM
O=C(C[C@@H](CCCC1CCCCC1)c1nc(C(=O)NCC2CC2)no1)NO,IC50,[1],33 nM
NC(=O)c1coc([C@H](CCCC2CCCCC2)CC(=O)NO)n1,IC50,[1],73 nM
